Source: PMC6298601 (Biochemical pharmacology, 2018)
Where “and” joins values, the source holds several entries; their conditions need not be identical. Equal values may be shown once. Entries after “also recorded” stand apart in the source; their conditions may differ. Read-outs that look alike come from different tables or passages of the source.

Columns and labels:
[1] = cited from earlier work
[2] = system: MAO activity in Neuroscreen-1 (NS-1) cells; test: MAO activity in lysates of treated Neuroscreen-1; type: cell-based, rat; conditions: deprenyl 1.0 μM, 12 hours
Outline: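 NS-1 cells (rat PC12 subclone) in suspension culture were treated for 12 hours with test compound (100 µM), a selective MAO-B inhibitor reference (1.0 µM) or ethanol, alongside untreated controls. Lysates were prepared from the cells. MAO activity in the lysates was measured by fluorometric kynuramine deamination, with kynuramine at 80 µM for MAO-A and 50 µM for MAO-B.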

recombinant human MAO-A = molecular target: T1, recombinant human MAO-A (Homo sapiens, UniProt P21397); test: Fluorometric kynuramine deamination assay, recombinant human MAO-A inhibition; type: biochemical
T1 sequence (P21397 1-527): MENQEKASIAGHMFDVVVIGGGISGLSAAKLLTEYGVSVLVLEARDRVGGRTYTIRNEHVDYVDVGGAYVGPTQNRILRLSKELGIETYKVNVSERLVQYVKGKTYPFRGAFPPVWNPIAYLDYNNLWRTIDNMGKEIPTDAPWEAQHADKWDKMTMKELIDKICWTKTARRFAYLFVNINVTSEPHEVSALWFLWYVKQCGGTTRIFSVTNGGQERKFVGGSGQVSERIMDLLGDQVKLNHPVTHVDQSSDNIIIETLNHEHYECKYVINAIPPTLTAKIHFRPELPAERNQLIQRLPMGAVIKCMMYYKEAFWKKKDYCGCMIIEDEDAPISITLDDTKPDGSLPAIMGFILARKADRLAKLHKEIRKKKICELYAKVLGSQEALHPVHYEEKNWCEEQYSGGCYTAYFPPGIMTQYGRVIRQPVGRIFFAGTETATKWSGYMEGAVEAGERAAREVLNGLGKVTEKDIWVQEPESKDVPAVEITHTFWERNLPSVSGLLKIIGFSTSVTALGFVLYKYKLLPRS

recombinant human MAO-B [3] = molecular target: T2, recombinant human MAO-B (Homo sapiens, UniProt P27338); test: biochemical; type: biochemical
T2 sequence (P27338 1-520): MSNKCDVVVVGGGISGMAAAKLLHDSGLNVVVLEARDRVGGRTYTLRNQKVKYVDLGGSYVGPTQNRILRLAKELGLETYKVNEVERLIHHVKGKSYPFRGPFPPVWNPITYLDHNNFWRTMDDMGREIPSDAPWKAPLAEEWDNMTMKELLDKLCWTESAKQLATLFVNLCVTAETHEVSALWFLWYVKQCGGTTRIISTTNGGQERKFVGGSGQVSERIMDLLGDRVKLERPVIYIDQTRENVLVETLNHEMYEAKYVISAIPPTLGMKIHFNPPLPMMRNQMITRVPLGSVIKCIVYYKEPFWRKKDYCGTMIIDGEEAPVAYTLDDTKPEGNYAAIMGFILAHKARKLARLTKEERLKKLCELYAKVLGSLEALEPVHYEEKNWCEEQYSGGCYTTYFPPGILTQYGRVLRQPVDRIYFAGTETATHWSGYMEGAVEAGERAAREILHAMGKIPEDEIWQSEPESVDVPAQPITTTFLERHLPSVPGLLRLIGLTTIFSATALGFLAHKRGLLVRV

[4] = Solubility observation at the concentrations tested; conditions: at the concentrations tested in the MAO assays
recombinant human MAO-B [5] = molecular target: T2, recombinant human MAO-B; type: biochemical
recombinant human MAO-B [6] = molecular target: T2, recombinant human MAO-B; type: binding
recombinant human MAO-B [7] = molecular target: T2, recombinant human MAO-B; type: biochemical; remark: listed apart in the source
[8] = read-out: MAO-B IC50 (μM) ± S.D., kynuramine 50 μM, test compounds 0.01 to 100 μM, mean ± S.D. of triplicate

**Q.** Which “critical micellar concentration (CMC)” value ([1]; ref 46) does the source give for `CCCCC/C=C\C/C=C\C/C=C\C/C=C\CCCCO` [arachidonoyl alcohol] here?
**A.** 30 µM

**Q.** Which “inhibition of MAO activity in NS-1 cells” value [2] does the source give for R-(−)-deprenyl hydrochloride here?
**A.** > 90%

**Q.** Which “critical micellar concentration (CMC)” value ([1]; ref 48) does the source give for `CCCCC/C=C\C/C=C\C/C=C\C/C=C\CCCC(=O)NCC(=O)O` [NA-glycine, N-arachidonyl-glycine] here?
**A.** > 100 µM

**Q.** For `CCCCCCCC/C=C\CCCCCCCC(=O)NCCO` [Oleylethanolamide], which “MAO-A IC50 (μM) ± S.D.” value (recombinant human MAO-A; kynuramine 80 μM, test compounds 0.01 to 100 μM, mean ± S.D. of triplicate) is on record?
**A.** no activity

**Q.** What about the “MAO-B IC50 (μM) ± S.D.” value (recombinant human MAO-B [3]; kynuramine 50 μM, test compounds 0.01 to 100 μM, mean ± S.D. of triplicate) of the same compound?
**A.** no activity

**Q.** And the IC50 (recombinant human MAO-B [3]; [8])?
**A.** > 100 µM

**Q.** Which IC50 (recombinant human MAO-B [3]; [8]) does the source give for `CCCCC/C=C\C/C=C\C/C=C\C/C=C\CCCCOC(CO)CO` [Noladin ether] here?
**A.** 18.2 ± 1.45 µM

**Q.** What about the solubility issues [4] of the same compound?
**A.** did not show any solubility issues

**Q.** With `CCCCC/C=C\C/C=C\C/C=C\C/C=C\CCCC(=O)OC(CO)CO` [2-AG, 2-arachidonoylglycerol] as the compound, how does the IC50 (recombinant human MAO-A) read?
**A.** > 100 µM

**Q.** And the IC50 (recombinant human MAO-B [3])?
**A.** 50.5 ± 0.515 µM

**Q.** What about the “critical micellar concentration (CMC)” value ([1]; ref 48) of the same compound?
**A.** 4.2 ± 0.5 µM

**Q.** What about the solubility issues [4] of the same compound?
**A.** did not show any solubility issues

**Q.** Which “fold greater inhibition of MAO-B compared to MAO-A” value (recombinant human MAO-B [3]; ratio of IC50 MAO-A / MAO-B) does the source give for `CCCCC/C=C\C/C=C\C/C=C\C/C=C\CCCC(=O)OCCN` [Virodhamine] here?
**A.** ~ 55 fold and > 54 fold

**Q.** And the IC50 (recombinant human MAO-B [3]; [8])?
**A.** 0.71 ± 0.04 µM

**Q.** What about the “MAO-B Type of Inhibition” value (recombinant human MAO-B [5]; Lineweaver-Burk analysis and dialysis) of the same compound?
**A.** mixed mechanism/irreversible binding; also recorded: mixed enzyme inhibition mechanism

**Q.** And the Ki (recombinant human MAO-B [5]; read-out: MAO-B Ki (μM) ± S.D., kynuramine 1.90 to 500 μM, mean ± S.D. of triplicate)?
**A.** 0.258 ± 0.037 µM

**Q.** What about the “nature of binding with MAO-B (reversibility)” value (recombinant human MAO-B [6]; equilibrium dialysis overnight) of the same compound?
**A.** irreversible

**Q.** What about the “enzyme activity recovered after overnight dialysis” value (recombinant human MAO-B [6]; virodhamine 10.0 μM, 20 min at 37 °C, dialysis 14-16 h at 4 °C) of the same compound?
**A.** 2.644 ± 0.450%

**Q.** What about the “inhibition of catalytic activity before dialysis” value (recombinant human MAO-B [6]; virodhamine 10.0 μM, 20 min incubation) of the same compound?
**A.** almost complete inhibition

**Q.** And the “inhibition of MAO-B after pre-incubation” value (recombinant human MAO-B [7]; 0.25 μM virodhamine, pre-incubation 0-15 min)?
**A.** 55-70%

**Q.** And the “time dependence of MAO-B inhibition” value (recombinant human MAO-B [7]; pre-incubation 0-15 min, virodhamine 2.5 μM, deprenyl 0.100 μM)?
**A.** time-dependent

**Q.** What about the “inhibition of the enzyme activity at the concentration chosen” value (recombinant human MAO-B [7]; virodhamine 2.5 μM) of the same compound?
**A.** > 60%

**Q.** For `CCCCC/C=C\C/C=C\C/C=C\C/C=C\CCCC(=O)O` [arachidonic acid], which “critical micellar concentration (CMC)” value ([1]; ref 46) is on record?
**A.** 73 µM

**Q.** And the “critical micellar concentration (CMC)” value ([1]; ref 47)?
**A.** ~ 30 μM

**Q.** With `CCCCC/C=C\C/C=C\C/C=C\C/C=C\CCCC(=O)NCCO` [Anandamide] as the compound, how does the IC50 (recombinant human MAO-A) read?
**A.** > 100 µM

**Q.** And the IC50 (recombinant human MAO-B [3])?
**A.** 40 ± 4.6 µM

**Q.** With `CCCCC/C=C\C/C=C\C/C=C\C/C=C\CCCC(=O)N[C@H](C)CO` [(R)-(+)-Methanandamide] as the compound, how does the IC50 (recombinant human MAO-B [3]; [8]) read?
**A.** 51.1 ± 1.3 µM

**Q.** What about the solubility issues [4] of the same compound?
**A.** did not show any solubility issues
